Results published in the EternaBench riboswitch data.

Tested on: MS2 coat protein
Assay: apparent Kd, MS2 coat protein; higher = weaker binding; RNA-MaP array; FMN 200 µM where present
Method in brief: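 Each design was made on Illumina sequencing-chip clusters by stalled E. coli RNA polymerase and titrated with SNAP-549-labelled MS2 coat protein from 0.7 or 1.5 nM, doubling to 3 µM, in the absence and then the presence of constant ligand. The buffer was 100 mM Tris-HCl pH 7.5, 80 mM KCl, 4 mM MgCl2, BSA, DTT, yeast tRNA and Tween-20. The apparent Kd is the median of filtered per-cluster fits of binding curves, with green signal normalised to red-channel RNA signal and control-cluster median Fmax.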

[1] = designed as: OFF switch for flavin mononucleotide, no ligand
[2] = ligand present: flavin mononucleotide, designed as: OFF switch for flavin mononucleotide
[3] = designed as: ON switch for flavin mononucleotide, no ligand
[4] = ligand present: flavin mononucleotide, designed as: ON switch for flavin mononucleotide

Row | Sequence | apparent Kd [1] [nM] | apparent Kd [2] [nM] | apparent Kd [3] [nM] | apparent Kd [4] [nM]
1 | AAAUAAGUUGCAGGAUAUUAUUUAUAAUAUAUAUAAGAAGGGCAACAAACCUCACAUGAGGAUCACCCAUGUACCCAUGCAUCU | 109 | 44.8 | – | –
2 | ACAUGAGGAUCACCCAUGUUGAAUUAGGAUAUUUGACUGCACAUGAGGUUCACCCAUGUUCUACCGAAGAAGGGAUUAAUAAUU | – | – | 120 | 118
3 | UAUAUAUAGUAAGGAUAUGUAUAUAUUGUAUAAACAGAAGGUACUGACAUGAGGAUCACCCAUGUUUUAGUGUGGGCAUGUAGA | 76.5 | 121 | – | –
4 | AUAGUAUAGCAAGGAUAUCGAUUUAGUUUGUUACGAGAAGGUGCUUUAGUUUAUACCUCUUGUUUACAUGAGGAUCACCCAUGU | 23.1 | 20.6 | – | –
5 | AGCUACGUUUCGUAGCAGCUAGGUGAGGAUAUUCAAAUUUUCACAUGAGGAUCACCCAUGUAUGUGAAGAAGGCGCCUAGAAAG | – | – | 9.58 | 5.44
6 | UUGGACGUCGUAGGAUAUGUAGGAUAUUCCUACAUGAGGAUCACCCAUGUUGUCAUGGAAGAAGGACAGAAGGACGAUGUCCAU | – | – | 328 | 4.9
7 | CUACCUUAUGAGAAGGCGAUCAUGAAACAUGAUCGAGGAUAUCAUGUAAACAUGAGGAUCACCCAUGUAUGGGUAUUAUGGUAC | – | – | 98.5 | 27.3
8 | ACCGAAUGAACAUGAGGAUCACCCAUGUACAGGAAACUGAAUGAGGAUAUCGAUAGCAAAGCUAUCGAGAAGGCAUGGGUCGGU | – | – | 285 | 69.7
9 | GUAGUAUUAAGUUCAUAAUAUAGGAUAGAAGGUGAAAAUUUGACAUGAGGAUCACCCAUGUAAUUCAAGGAUAUGUAGUAACUC | – | – | 97.7 | 80.1
10 | GGCUGCGAUGUGAAGGAUAUCCGCGUCUGGACAUGAGGAUCACCCAUGUAUGCUUGGAUCAUGCCGGAGAAGGUCACGAAUGAUU | – | – | 38 | 16.6
11 | AAAAGCAAAGGAUAUACAUGAGGAUCACCCAUGUAAAAAAGAAAAGAGUAUAUGGCAUGUAGAAGGUUGCGUGG | 34.5 | 49.8 | – | –
12 | UUGUUCUGAGGAUAUACAUGAGGAUCACCCAUGUGUUUCAGCUAGGAGACUAGCGAAUGUAGAAGGCUGUUCUC | 15.4 | 15.8 | – | –
13 | UGCUAGGAUGGGUCUAAUGGACCUCAGGAUAUGCUUGUACAUGAGGAUCACCCAUGUAACAUUGUGCAGAAGGGAGGAUCCACG | – | – | 8.45 | 4.93
14 | UCAUAACAUGAGGAUCACCCAUGUCAGGAUAUGAUACUAUGUACUUCGGUACAUAGUAUCAGAAGGGACAUACU | 96.8 | 153 | – | –
15 | GGUUUGGGAGGAUAUGGCUUGUUUGACAUGAGGAUCACCCAUGUAAGUGGAUCUUCCGGGCCAGAAGGCUCGGGCC | 104 | 188 | – | –
16 | GAGGAGCAAGGAUAUACGAGGAUAUGGAAGGUUGGAGAGUGACAUGAGGAUCACCCAUGUAGAAGGUGCGAGGG | 53.7 | 49.2 | – | –
17 | UCGAAAAUACAAGGAUAUCAAUUGUAGCUAAAUUCAACAUGAGGAUCACCCAUGUAACUAUGGAGUGAGAAGGUGUAGUAAUUU | – | – | 113 | 450
18 | CACACAUGAGGAUCACCCAUGUCGUGGGCGGAAAACUGUGCACAGGAUAUGGUGAAGGCAACUCACCAGAAGGGUGGUCAGGGA | – | – | 113 | 55
19 | GUGAGACAUGAGGAUCACCCAUGUCAGGAUAUGAUACUAUGUACUUCGGUACAUAGUAUCAGAAGGGACAGUGA | 53.6 | 66.7 | – | –
20 | AAUUUACAGCUAGGAUAUACAUGAGGAUCACCCAUGUAAUCAUAGGAUGUUAUCAUUGUAUGAGUGUAGAAGGAGCAAAUAAGA | 6.73 | 6.74 | – | –
21 | AAUAAACUCACAGGAUAUAGCAGAGGUCGCUUGAACUUACAGGCGACGAGGCUAGAAGGGUGACCACAUGAGGAUCACCCAUGU | – | – | 1190 | 135

Row | Sequence | apparent Kd [1] [nM] | apparent Kd [2] [nM] | apparent Kd [3] [nM] | apparent Kd [4] [nM]
22 | AUGCUCAGAGGAUAUACAUGAGGAUCACCCAUGUGUUACCGAGGAGUACGGUCGUCACGUAGAAGGCUGGGUAA | 17.9 | 58.8 | – | –
23 | UUCAUCAAUGAAGGAUAUCUAUGUCCAACAUGAGGAUCACCCAUGUUGAGGAUUACCUAUGUGUAGGAGAAGGUCAAUAUAACU | – | – | 6.53 | 5.93
24 | ACACGAAAGUCAGGAUAUGUAUCAGCACGAUAGUUACAUGAGGAUCACCCAUGUUUCACGGGCCAACAGAAGGGACAGGGUGGC | – | – | 18.4 | 7.62
25 | GUAGCAUACGGAGGAUAUGUAGGAUCUACAUGAGGAUCACCCAUGUCAAGGACAGAAGGCCGUAUGCUACAAGAGCGAAAGCUC | – | – | 11.6 | 5.79
26 | CGCAACAUACAGAAGGAGUAAAUUAGAAGUGUACUAGGAUAUGUAAACAUGAGGAUCACCCAUGUCGAAUGUGUUAUAGUUGCG | 8.24 | 8.53 | – | –
27 | GGCUCGCAGCUAGGAUAUGGGCGGUCACAUGAGGAUCACCCAUGUCAACAUCAAAACCAGAUUAACCAGAAGGAGCUGCGGGUU | – | – | 33.5 | 739
28 | GGAGCCGGCACCGAGGAUAUUCAUAUUAAAACAUGAGGAUCACCCAUGUAGAGCGAAAGCUCUUGGGAGAAGGCGGAUCGGCUCG | – | – | 730 | 46.5
29 | UAUAUACAUGAGGAUCACCCAUGUGAGGAUAUGCUUUAUUAUUAUUAUUAUUAUUAUUGCAGAAGGUACAUUAU | 28.9 | 28.8 | – | –
30 | CACGUCCACACAGGAUAUGCUGGACUUUGUCCAGCAGAAGGGUGACAUGAGGAUCACCCAUGUAAAAGGACGUGUAUAUUUAAU | – | – | 819 | 62.1
31 | UGCGGUAGAGGAUAUACGUAGAAGUAGAUUCAUGUAAAACUACAUGAGGAUCACCCAUGUAGAAGGCUAUCGCU | 22.9 | 230 | – | –
32 | AGCGAGAUAGGCAAGGAUAUGCUGGGUUUCACAUGAGGAUCACCCAUGUCAUUGGUUAUGUCCGAGCAGAAGGUGCAUUCUCUUU | – | – | 338 | 47.2
33 | UGGUACUAGGGAGGAUAUGGGAAGAUACAUGAGGAUCACCCAUGUUUAAGAAUGCCGAGAGGCAACUAGAAGGCCGUAGUACCU | – | – | 466 | 20.3
34 | UGUUGUAUUACAGGAUAUCUAUUAGUUUUGUUUAGAGAAGGGUAUUCACAUGAGGAUCACCCAUGUAUAUACGAGGAAGUUGUG | – | – | 59 | 65.2
35 | CCCACGAAAGUCGAACGAUGUAGCAGAAGGACAUGAGGAUCACCCAUGUCAGCUGUAACAGCCAUGUAGGAUAUGCUACAUCCC | 5.24 | 6.88 | – | –
36 | AAAAAACAUGAGGAUCACCCAUGUGAAAAUAUGGGAGGAUAUACAAACACGAAAGUGAAAGUAGAAGGCCUAAAAA | – | – | 97 | 25.6
37 | GUAGCAUAUGAUUUACAUGAGGAUCACCCAUGUAUCAUGGGUAAGGAUAUUGAUGUUAUGUUAAUCAAGAAGGUACUAUGCUAC | – | – | 281 | 18.9
38 | UGUAUAUAGGCAGGAUAUACAUGAAUAUAUAUGAUGUAGUAUGAUGUAACAUGAGGAUCACCCAUGUAGAAGGGCCAAUAUAUA | 40.8 | 135 | – | –
39 | UCGACGAAAGUCGAACGAUGUAGCAGAAGGACAUGAGGAUCACCCAUGUCAGCUGUAACAGCCAUGUAGGAUAUGCUACAUCGG | 4.43 | 5.37 | – | –
40 | UACCACCGCACGGACACGUCGAGUCAGGAUAUACAUGAGGAUCACCCAUGUGAAGGCCGGUUCAUGUAGAAGGGACAGGCGUUG | 49.8 | 100 | – | –
41 | UGGUACAUGGGAGGAUAUGGGACAUGAGGAUCACCCAUGUGAAAAUUAAAUAUGCCGAGAGGCAACUAGAAGGCCCAUGUACCU | – | – | 29.9 | 14.9
